Compound activity (PubChem)
This is a sample that favours compounds with a hit; in the whole collection about 5.8% have one here.
KDM4C inh – inhibitors of GASC-1 (KDM4C) histone demethylase, primary screen, biochemical, single concentration HTS; inhibition, % at 12.5 µM; AID 720574, 2013; Lysine-specific demethylase 4C (Homo sapiens), Q9H3R0; GST-KDM4C 2-372, H3K9me3 peptide, LANCE TR-FRET; 96,000 tested, 0.15% active;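 active = mean replicate inhibition above about 25%, with at least 55% of replicates also reaching it, limit read from the data, passing the limit was not always enough; inconclusive = only one of those two conditions met; inactive = neither condition met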
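System: N-terminal GST-fused human GASC-1 (KDM4C) fragment, residues 2-372 / Amount: 10 nM GST-KDM4C in enzyme reaction / Also added: H3K9me3 peptide with Fe(II)/2OG / Times: 30 min demethylation and 1 h detection at room temperature / Signal: LANCE TR-FRET / Read-out basis: Fall in 671/618 emission ratio as inhibition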
Pf Dd2 growth – P. falciparum Dd2 growth inhibitors, primary screen, SYBR Green fluorescence, single dose replicates | 72 h; hits give low values | activity change, % at 10 µM | 94,000 tested, 2.3% active; in the data active = activity change below about -80%; inconclusive = no clear call, values can overlap the other calls
IDH1 R132H inh – inhibitors of IDH1 R132H reductase, primary screen, biochemical, plate reader, single point; Isocitrate dehydrogenase [NADP] cytoplasmic (Homo sapiens), O75874; diaphorase/resazurin fluorescence, 60 min; inhibition, % at 10 µM; 70,000 tested, 0.18% active; in the data active = inhibition above about 34%; inconclusive = no clear call, values can overlap the other calls; inactive = below about 11%;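 note: 0% = DMSO and 100% = no enzyme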
Target sequence (O75874 whole entry R132H): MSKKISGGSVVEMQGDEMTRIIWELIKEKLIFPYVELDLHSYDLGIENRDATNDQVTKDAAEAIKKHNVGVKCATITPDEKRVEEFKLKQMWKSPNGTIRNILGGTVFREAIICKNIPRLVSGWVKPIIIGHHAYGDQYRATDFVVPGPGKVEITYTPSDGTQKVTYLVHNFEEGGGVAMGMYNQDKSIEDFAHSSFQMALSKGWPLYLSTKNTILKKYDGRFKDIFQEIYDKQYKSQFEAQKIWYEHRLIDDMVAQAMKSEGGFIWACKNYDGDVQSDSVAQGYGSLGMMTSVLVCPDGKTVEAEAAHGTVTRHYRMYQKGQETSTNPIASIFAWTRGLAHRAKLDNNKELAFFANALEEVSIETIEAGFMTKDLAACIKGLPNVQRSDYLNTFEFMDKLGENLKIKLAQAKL
T cruzi growth-1 – T. cruzi intracellular proliferation inhibitors, primary screen, cell-based, beta-gal Tulahuen parasites, NIH3T3 host, luminescence | AID 624255, 2012 | T. cruzi beta-gal in NIH3T3, GalScreen luminescence, 90 h | inhibition, % at 8.34 µM | 77,000 tested, 5.9% active;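 active = mean inhibition above about 93%, with at least 55% of replicates each passing it, limit read from the data, passing the limit was not always enough; inconclusive = only one of those two conditions holds; inactive = neither condition holds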
T cruzi growth-2 – T. cruzi intracellular proliferation inhibitors, confirmation, cell-based, NIH3T3 host, beta-gal parasite, luminescence, cherry-pick; 5,600 tested, 72% active; shares compounds with T cruzi growth-1; AID 651739, 2012; T. cruzi beta-gal in NIH3T3, GalScreen luminescence, 90 h; inhibition, % at 8.35 µM;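 active = mean replicate inhibition above about 95% and at least 55% of replicates individually reaching it, limit read from the data; inconclusive = only one of the two criteria is met; inactive = neither criterion is met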
T cruzi growth-3 – inhibitors of intracellular T. cruzi replication, confirmation, NIH3T3 host cells, beta-gal parasites, cherry-pick, set 2. shares compounds with T cruzi growth-1. T. cruzi beta-gal in NIH3T3, GalScreen luminescence, 90 h. inhibition, % at 2.09 µM. 5,600 tested, 21% active;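 active = mean inhibition above about 95%, with at least 55% of replicates also reaching it, limit read from the data; inconclusive = meets just one of the two conditions; inactive = meets neither condition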;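 note: plate controls were neutral control median for no effect and positive control median for full effect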
3T3 cytotox – cytotoxicity in mouse NIH/3T3 fibroblasts, confirmation, cytotoxicity control for T. cruzi proliferation inhibitor project, cell-based, cherry-pick, single point | shares compounds with T cruzi growth-1 | NIH/3T3 viability, CellTiter-Glo ATP luminescence, 90 h | cytotoxicity (signal decrease), % at 8.35 µM | 5,600 tested, 14% active | AID 651742, 2012;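 active = mean signal decrease across replicates above about 35% based on untreated-well scatter, with enough replicates individually passing, limit read from the data; inconclusive = no rule stated though some were filed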;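 note: 0% = median of neutral control wells and 100% = median of positive control wells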
3T3 cytotox 2 – NIH/3T3 fibroblast cytotoxicity, confirmation, cytotoxicity control, cell-based, cherry-pick, single point, set 2; NIH/3T3 viability, CellTiter-Glo ATP luminescence, 90 h; inhibition, % at 24.9 µM; AID 651744, 2012; shares compounds with T cruzi growth-1; 5,600 tested, 56% active;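 active = mean loss of cell viability signal at or above a set limit, and enough replicates individually reaching it; inconclusive = meets only the mean limit or only the replicate share; inactive = meets neither condition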;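 note: 0% = median of neutral control wells and 100% = median of positive control wells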
Starred values were filed as active, the others as inactive; ? = inconclusive; . = not tested or not shown.

SMILES	KDM4C inh	Pf Dd2 growth	IDH1 R132H inh	T cruzi growth-1	T cruzi growth-2	T cruzi growth-3	3T3 cytotox	3T3 cytotox 2
C[C@H](CO)N1C[C@H](C)[C@H](CN(C)Cc2ccc(-c3ccccc3)cc2)Oc2ccc(NC(=O)NC3CCCCC3)cc2C1=O	-2.1	12.7	-0.9	111.0*	104.2*	18.8	12.7	47.0*
C[C@H](CO)N1C[C@H](C)[C@@H](CN(C)S(=O)(=O)c2cccs2)OCCCC[C@H](C)Oc2ccc(NC(=O)NC3CCCCC3)cc2C1=O	1.0	-45.7	.	76.1	.	.	.	.
Cc1ccc(S(=O)(=O)Nc2ccc3c(c2)C(=O)N([C@@H](C)CO)C[C@@H](C)[C@H](CN(C)C(=O)NC2CCCCC2)OCCCC[C@H](C)O3)cc1	-3.1	-51.3	.	114.2*	92.1	-32.2	-19.9	-16.2
N#Cc1cccc(-c2ccc3c(c2)[C@H]2[C@H](CCN2S(=O)(=O)c2cccc(F)c2)[C@H](CO)N3)c1	-6.1	42.5	.	102.6*	98.9*	27.0	10.5	?
CCn1c2ccccc2c2cc(NC(=O)Cc3ccccc3[N+](=O)[O-])ccc21	.	.	0.0	.	.	.	.	.
O=C(c1cccc(F)c1)N1CCCCN2[C@@H](CO)[C@H](c3ccc(-c4ccncc4)cc3)[C@@H]2C1	1.1	-64.3	.	109.2*	101.4*	89.3	11.0	46.5*
C[C@@H]1CN([C@@H](C)CO)C(=O)c2c(c3ccccc3n2C)-c2ccccc2CO[C@H]1CN(C)C	-1.3	-17.1	-1.5	?	?	43.9	16.4	30.9
C[C@@H](O)C#Cc1ccc([C@@H]2[C@@H](CO)N3CCCCN(S(=O)(=O)Cc4ccccc4)C[C@@H]23)cc1	-0.6	0.1	.	87.7	.	.	.	.
COc1ccc(NC(=O)Nc2ccc3c(c2)C(=O)N([C@@H](C)CO)C[C@H](C)[C@@H](CN(C)Cc2ccc(C(=O)O)cc2)O3)cc1	-0.2	25.8	0.6	-15.9	.	.	.	.
C[C@H](CO)N1C[C@H](C)[C@H](CN(C)C(=O)C2CCCCC2)OCCCC[C@H](C)Oc2ccc(NC(=O)Nc3ccccc3)cc2C1=O	.	-1.5	.	90.9	.	.	.	.
C[C@@H]1CN([C@H](C)CO)C(=O)c2c(c3ccccc3n2C)-c2ccccc2CO[C@@H]1CN(C)Cc1ccc(Oc2ccccc2)cc1	-2.4	-70.8	.	.	.	.	.	.
C/C=C/c1ccc2c(c1)O[C@@H](CN(C)C(=O)Nc1ccc(C(F)(F)F)cc1)[C@H](C)CN([C@H](C)CO)S2(=O)=O	0.2	-17.4	2.9	111.8*	93.9	103.2*	43.3*	54.8*
CC(C)[C@H]1COCc2cn(nn2)CC[C@@H](Cc2ccccc2)C(=O)N1	4.3	.	.	.	.	.	.	.
C[C@@H]1CCCCO[C@H](CN(C)Cc2ccc(C(F)(F)F)cc2)[C@@H](C)CN([C@H](C)CO)C(=O)c2cc(NC(=O)Nc3ccc(F)cc3)ccc2O1	-0.1	-28.2	.	61.5	.	.	.	.
CO[C@H]1CN(C)C(=O)c2ccc(NC(=O)C3CCCC3)cc2OC[C@@H](C)NC[C@H]1C	-3.1	.	0.0	35.9	.	.	.	.
C[C@H](CO)N1C[C@H](C)[C@@H](CN(C)C(=O)C2CC2)OCc2ccccc2-c2c(n(C)c3ccccc23)C1=O	1.1	-21.7	.	89.0	.	.	.	.
N#C[C@H]1[C@@H](c2ccc(C3=CCCCC3)cc2)[C@@H](CO)N1C(=O)NC1CCCC1	2.6	-41.2	.	.	.	.	.	.
Cc1ccccc1S(=O)(=O)N1CCCCN2[C@H](C1)[C@H](c1ccc(-c3cncnc3)cc1)[C@@H]2CO	0.0	-1.4	.	101.8*	99.6*	19.2	12.3	23.6
CC=Cc1ccc2n(c1=O)C[C@@H]1[C@@H](CO)[C@H](C(=O)N3CCc4ccccc4C3)[C@H]2N1CCC (mixture of isomers)	1.2	-1.5	.	103.0*	29.7	-13.0	0.5	9.5
COc1ccc(NC(=O)Nc2ccc3c(c2)C(=O)N([C@H](C)CO)C[C@H](C)[C@H](CN(C)S(=O)(=O)c2cccs2)OCCCC[C@H](C)O3)cc1	0.1	-26.5	1.9	102.8*	107.3*	38.1	6.0	29.8*
CC(C)C#Cc1ccc2c(c1)O[C@@H](CN(C)Cc1ccncc1)[C@@H](C)CN([C@H](C)CO)S2(=O)=O	-1.7	-10.4	-0.7	106.6*	93.6	85.3	16.5	?
Cc1ccccc1-c1ccc([C@H]2[C@@H](CO)N3CCCCN(C(=O)Nc4ccccc4)C[C@@H]23)cc1	-3.8	14.3	.	-6.3	.	.	.	.
COc1ccc(CNC(=O)c2cc3c(c(-c4cccc(-c5ccc(C#N)cc5)c4)n2)[C@@H](CCO)N([S@](=O)C(C)(C)C)C3)cc1	-2.2	-52.8	0.0	98.2*	110.7*	106.5*	21.3	37.9*
CC(C)NC(=O)N(C)C[C@@H]1Oc2ncc(C#Cc3ccccc3F)cc2C(=O)N([C@@H](C)CO)C[C@H]1C	0.5	-50.2	.	101.7*	81.4	48.1	31.7	61.4*
O=C(C[C@@H]1CC[C@@H]2[C@H](COC[C@@H](O)CN2CCC(F)(F)F)O1)N1CCC(Cc2ccccc2)CC1	-1.0	-1.6	.	?	?	51.1	4.4	-1.6
CO[C@H](CN(C)S(=O)(=O)c1ccc(C)cc1)[C@H](C)CN([C@H](C)CO)S(=O)(=O)c1cccc(Cl)c1	-2.6	-3.9	-0.7	102.0*	102.8*	25.9	57.7*	83.6*
CNC[C@H]1OCc2cnnn2CCCC(=O)N([C@@H](C)CO)C[C@@H]1C	-1.9	17.1	2.1	8.6	.	.	.	.
CCCNC(=O)N(C)C[C@@H]1Oc2cc(-c3ccncc3)ccc2S(=O)(=O)N([C@H](C)CO)C[C@H]1C	0.1	-1.1	-1.4	107.2*	87.5	75.9	1.4	13.4
